Compound activity as filed in PubChem BioAssay.
Hits are enriched below; roughly 3.5% of the tested compounds scored in any of these assays.
RGS4 pot: potentiators or activators of RGS4. AID 463111. B-score at 10 µM. HEK293 M3R/inducible RGS4, carbachol calcium flux Fluo4; hits give low values. 310,000 tested, 0.92% active;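 active = B-score of the integrated calcium signal more than 4 SD below the library mean, with starting fluorescence not abnormally high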;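 note: negative B-score means reduced calcium response which marks RGS4 activation or potentiation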
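Material: Inducible-RGS4 HEK293 cells carrying M3 receptor; also added: carbachol at ECmax as muscarinic agonist stimulus; incubation: compound preincubation 20 min at room temperature before agonist; signal: Fluo4-AM (2 µM) calcium-flux fluorescence, kinetic read; measure: integrated calcium ratio converted to B score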
MrgX1 antag: blocks BAM8-22 activation of human MrgX1 receptor | AID 588676 | Q96LB2 | 310,000 tested, 1.3% active | MRGX1-HEK293 calcium flux, Fluo-4, BAM8-22 antagonism; hits give low values | B-score at 10 µM;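 active = calcium-response B-score plate-corrected more than 3 library SD below zero, starting fluorescence within 5 deviations, no agonist response on first addition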;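 note: peak minus trough fluorescence over baseline after final BAM8-22 challenge near maximal dose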
Target sequence (Q96LB2 whole entry, looked up): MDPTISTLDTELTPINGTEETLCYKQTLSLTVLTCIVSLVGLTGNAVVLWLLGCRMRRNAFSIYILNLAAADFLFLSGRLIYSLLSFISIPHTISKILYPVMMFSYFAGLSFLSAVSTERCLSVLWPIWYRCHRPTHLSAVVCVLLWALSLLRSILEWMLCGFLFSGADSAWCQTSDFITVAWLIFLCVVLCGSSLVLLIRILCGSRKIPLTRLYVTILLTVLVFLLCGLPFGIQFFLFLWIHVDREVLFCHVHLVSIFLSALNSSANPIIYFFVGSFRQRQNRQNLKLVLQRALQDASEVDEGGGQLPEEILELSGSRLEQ
MrgX1 allo act: allosterically activates human MrgX1 receptor signaling | MrgX1-HEK293, Fluo-4 calcium flux, FDSS; hits give high values | AID 588675 | B-score at 10 µM | 310,000 tested, 0.63% active | Q96LB2;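 active = plate-corrected calcium response at least 3 library SD above typical, normal starting fluorescence, not activating the receptor alone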;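 note: compound read alongside a low EC10 to EC30 dose of BAM8-22 agonist; peak minus trough fluorescence over baseline measured at the second addition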
MrgX1 ag: agonists of human MrgX1 receptor | MrgX1-HEK293 cells, Fluo-4 calcium fluorescence, agonist mode; hits give high values | Q96LB2 | B-score at 10 µM | 310,000 tested, 0.44% active | AID 588627;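 active = calcium response B-score plate-corrected fluorescence ratio at least 3 library SD, with starting fluorescence B-score inside 5 SD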
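System: HEK293 cells stably expressing human MrgX1 receptor; Dosing: test compound in the initial addition of three; Schedule: overnight plating, then 30 min 37 °C plus 30 min room-temperature dye loading; Detection: kinetic calcium dye fluorescence, Fluo-4 NW; Controls: per-plate positive and negative controls for Z′ factor.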
RGS4 inh: inhibitors of human RGS4; P49798; HEK293 M3R/RGS4 inducible, Fluo-4 calcium flux; hits give high values; triggered by carbachol at its EC20; B-score at 10 µM; 310,000 tested, 0.45% active;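 active = B-score, a plate-corrected calcium signal, over three deviations above library mean, with baseline fluorescence within five deviations of library mean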;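 note: RGS4 expression induced by doxycycline in cells with stable M3 receptor; B-score is computed from the integrated fluorescence ratio over baseline after carbachol; higher B-score means a larger calcium signal and so more RGS4 inhibition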
Target sequence (P49798 whole entry, looked up): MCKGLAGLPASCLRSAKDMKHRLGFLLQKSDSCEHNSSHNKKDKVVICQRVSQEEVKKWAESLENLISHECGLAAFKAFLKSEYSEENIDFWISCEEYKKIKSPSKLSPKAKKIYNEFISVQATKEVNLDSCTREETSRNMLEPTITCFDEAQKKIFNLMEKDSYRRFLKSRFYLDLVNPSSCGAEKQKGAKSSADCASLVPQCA
RGS4 act valid: RGS4 activation, validation assay | HEK293 M3R/RGS4 inducible, carbachol calcium flux Fluo4 | inhibition, % at 10 µM | 1,100 tested, 89% active | shares compounds with RGS4 pot | AID 602282;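 active = inhibition above 3 SD of the buffer control wells, cut at about 41% in these data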;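 note: signal is the integrated peak-minus-minimum Fluo4 fluorescence over baseline ratio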
RGS4 act ctr: RGS4 activator counter-screen hit in non-induced cells; shares compounds with RGS4 pot; HEK293 M3R non-induced RGS4, Fluo4 calcium flux; after carbachol challenge at its EC90; 1,100 tested, 82% active; inhibition, % at 10 µM;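 active = inhibition exceeding 3 SD of buffer-only control wells, cut at about 26% in these data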;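 note: percent drop in integrated peak-minus-baseline over baseline Fluo4 ratio after carbachol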
Of the large screens only hits and unclear results are named; the others gave an inactive call (follow-up assays come after a bar, where shown).

O=[N+]([O-])c1cc([N+](=O)[O-])c(Oc2c(F)cccc2F)cc1NN1CCCCC1	none
O=C(NCC1CCN(c2ccc(S(=O)(=O)N3CCOCC3)cc2)CC1)c1ccc(Cl)cc1	RGS4 pot -10.8 | RGS4 act valid 92.5 | RGS4 act ctr 80.8
Cc1ccc(Cl)cc1NC1=NC(=S)N(C(C)C)C12CCCCC2	RGS4 pot -8.3 | RGS4 act valid 80 | RGS4 act ctr 41
Cn1c(SCc2c(Cl)cccc2Cl)nnc1-c1cccs1	RGS4 pot -12 | RGS4 act valid 74 | RGS4 act ctr 84
CCCCC(CC)C(=O)Oc1ccc(O)c(C(C)(C)C)c1 (configuration not stated)	RGS4 pot -7.7 | RGS4 act valid 92 | RGS4 act ctr 87
COc1cccc(-c2ccc(NC(=O)C3CCCN(Cc4cnn(C(C)C)c4)C3)cc2)c1 (configuration not stated)	RGS4 pot -11 | RGS4 act valid 92 | RGS4 act ctr 79
CCCC(=O)NC(=S)Nc1cccc(Cl)c1N1CCCCC1	RGS4 pot -8.9 | RGS4 act valid 94 | RGS4 act ctr 64
COc1c(F)cc2[nH]c3c(c2c1F)CCNC3=O	none
Cc1[nH][nH]c(=O)c1C(c1ccc(-c2ccc(Cl)c(Cl)c2)o1)c1c(C)[nH][nH]c1=O	none
COC(=O)[C@@]1(Cc2ccc(F)cc2)[C@H]2c3cc(C(=O)N4CCCC4)n(CCc4c[nH]c5ccc(OC)cc45)c3C[C@H]2CN1C(=O)c1ccccc1	none
Cc1nc2sc(C)c(C)c2c(=O)o1	RGS4 pot -8.5 | RGS4 act valid inactive | RGS4 act ctr inactive
COc1ccccc1C(CNC(=O)c1cccc(S(=O)(=O)Nc2ccc(C)cc2)c1)N1CCCC1 (configuration not stated)	none
COc1ccc(CN2CCNC(=O)C2CC(=O)NCc2cnn(C)c2)cc1OC (configuration not stated)	none
O=c1c2ccccc2nc(/C=C/c2cccnc2)n1CCc1ccccc1	RGS4 pot -9.69 | RGS4 act valid 56.5 | RGS4 act ctr inactive
CN(C)CCC1Sc2ccccc2Oc2ccccc21 (configuration not stated)	RGS4 pot -7.6 | RGS4 act valid 74 | RGS4 act ctr 84
O=c1c2c(nc3n1CCCCC3)-c1ccccc1CC21CCCCC1	RGS4 pot -16 | RGS4 act valid 90 | RGS4 act ctr 79
CC(C)(C)C1CCc2c(C(=O)N/N=C/c3cccs3)csc2C1 (configuration not stated)	none
Cc1cc(Cl)c(S(=O)(=O)N2CCN(c3ccccn3)CC2)cc1OCC(=O)NC1CCCCC1	RGS4 pot -8 | RGS4 act valid 92 | RGS4 act ctr 75
Cc1ccc(NS(=O)(=O)c2ccc3[nH]c(=O)[nH]c3c2)c(C)c1	none
CN(C)S(=O)(=O)c1cccc(C(=O)Nc2ccc(S(=O)(=O)N3CCCC3)cc2)c1	RGS4 pot -7.9 | RGS4 act valid 70 | RGS4 act ctr 84
CC(C)(C)c1ccc(Cn2nnc3c(=O)[nH]c(C4CCCN(C(=O)Cc5cccs5)C4)nc32)cc1 (configuration not stated)	none
Cc1ccc(NC(=O)c2ccccc2SCC(=O)N2CCCC2)cc1S(=O)(=O)N(C)C	none
CSc1nc(NCCCO)c2c3c(sc2n1)CN(C)CC3	RGS4 pot -7.8 | RGS4 act valid inactive | RGS4 act ctr inactive
CC(C)CNC(=S)NNC(=O)c1csc2c1CCC(C)C2 (configuration not stated)	none
CCOC(=O)N1CCN(CC(=O)Nc2ccc(F)c(F)c2)CC1	none
O=S(=O)(Cc1ccccc1)N(O)c1ccccc1	none
COCCNC(=S)Nc1ccc2nc(N3CCOCC3)cc(C)c2c1	RGS4 pot -11.4 | RGS4 act valid inactive | RGS4 act ctr inactive
CS(=O)(=O)Nc1ccc(C2=NN(S(C)(=O)=O)C(c3ccc4nccnc4c3)C2)cc1 (configuration not stated)	none
C=CCN1C(=O)/C(=C2\SC(N3CCOCC3)=NC2=O)c2cc(Br)ccc21	RGS4 pot -8.6 | RGS4 act valid 86 | RGS4 act ctr 63
O=C(CNc1ccccc1)c1ccc([N+](=O)[O-])cc1	RGS4 pot -11 | RGS4 act valid 76 | RGS4 act ctr 84
CCOC(=O)C1CCCN(C(=O)c2cc3c(C)nc4ccccc4c3o2)C1 (configuration not stated)	RGS4 pot -9.2 | RGS4 act valid 82 | RGS4 act ctr 61
CC(C)Cn1c(-c2csc3c2CCCC3)n[nH]c1=S	RGS4 pot -8 | RGS4 act valid 94 | RGS4 act ctr 67
COc1ccccc1N1CCN(C(=O)CSc2nc3ccccc3nc2N2CCC(C)CC2)CC1	RGS4 pot -7.7 | RGS4 act valid 44 | RGS4 act ctr inactive
O=C(NC1CCOc2ccccc21)C1CCCC1 (configuration not stated)	none
COc1ccc(C)cc1S(=O)(=O)N1CCC(C(=O)NC2CCCC2)CC1	RGS4 pot -8.1 | RGS4 act valid inactive | RGS4 act ctr inactive
COc1cccc(CC2(CO)CCCN(Cc3cn[nH]c3C3CCCCC3)C2)c1 (configuration not stated)	none
O=C(COc1ccccc1)NC1CCN(Cc2ccccc2)CC1	none
COc1ccc(C(c2nnnn2C2CCCC2)N2CCN(C(=O)c3ccco3)CC2)cc1OC (configuration not stated)	none
COC(=O)c1[nH]c2ccc(Br)cc2c1NC(=O)CN1CCCc2ccccc21	none
N#CCC(=O)N/N=C/c1c(-c2ccccc2)n(-c2ccccc2)c2ccccc12	RGS4 pot -12 | RGS4 act valid 86 | RGS4 act ctr 50
CN(Cc1ccccc1)C(NC(=O)c1ccccc1)C(Cl)(Cl)Cl (configuration not stated)	none
CCCCn1c(SCC(=O)NCc2ccco2)nc2ccccc2c1=O	none
Brc1ccccc1OCCCOc1cccc2cccnc12	none
CCOC1=C/C(=C/c2c(N)n3nc(CC(=O)N4CCCCC4)sc3nc2=O)C=CC1=O	none
COC(=O)/C=C1/SC(=NC(=O)c2cccc([N+](=O)[O-])c2)NC1=O	none
COc1ccc(CCC(=O)N2CCc3ccccc32)cc1	none
Cc1cccc(N2CCN(C(=S)NCCc3ccccc3)CC2)c1C	none
CC(C)c1cc(C(=O)NNC(=S)NCc2ccco2)c(O)c(C(C)C)c1	none
CCOC(=O)CN(c1cc([N+](=O)[O-])ccc1OC)S(C)(=O)=O	none
CN(C(=O)c1ccccc1OCc1ccc(Cl)cc1)c1ccccc1	RGS4 pot -9.2 | RGS4 act valid 92.0 | RGS4 act ctr 93.3
O=C(Nc1ccc(-c2cccc(F)c2)cc1)C1CCCN(Cc2ccccn2)C1 (configuration not stated)	RGS4 pot -8.1 | RGS4 act valid 50 | RGS4 act ctr 29
COc1ccc(S(=O)(=O)N(C)C)cc1NC(=O)[C@H](Cc1ccccc1)N1C(=O)c2ccccc2C1=O	RGS4 pot -9.4 | RGS4 act valid 93 | RGS4 act ctr 58
